In ChEMBL document CHEMBL4414600, “Discovery of a Furanopyrimidine-Based Epidermal Growth Factor Receptor Inhibitor (DBPR112) as a Clinical Candidate for the Treatment of Non-Small Cell Lung Cancer” (J Med Chem, 2019):

How the values were obtained:
[1] = target: T1, Cytoplasmic tyrosine-protein kinase BMX (Homo sapiens) (UniProt P51813); test: Binding affinity to wild-type human full length BMX (M1 to H675 residues) expressed in bacterial expression system assessed as residual binding level at 10000 nM by Kinomescan method relative to control
T1 sequence (whole entry): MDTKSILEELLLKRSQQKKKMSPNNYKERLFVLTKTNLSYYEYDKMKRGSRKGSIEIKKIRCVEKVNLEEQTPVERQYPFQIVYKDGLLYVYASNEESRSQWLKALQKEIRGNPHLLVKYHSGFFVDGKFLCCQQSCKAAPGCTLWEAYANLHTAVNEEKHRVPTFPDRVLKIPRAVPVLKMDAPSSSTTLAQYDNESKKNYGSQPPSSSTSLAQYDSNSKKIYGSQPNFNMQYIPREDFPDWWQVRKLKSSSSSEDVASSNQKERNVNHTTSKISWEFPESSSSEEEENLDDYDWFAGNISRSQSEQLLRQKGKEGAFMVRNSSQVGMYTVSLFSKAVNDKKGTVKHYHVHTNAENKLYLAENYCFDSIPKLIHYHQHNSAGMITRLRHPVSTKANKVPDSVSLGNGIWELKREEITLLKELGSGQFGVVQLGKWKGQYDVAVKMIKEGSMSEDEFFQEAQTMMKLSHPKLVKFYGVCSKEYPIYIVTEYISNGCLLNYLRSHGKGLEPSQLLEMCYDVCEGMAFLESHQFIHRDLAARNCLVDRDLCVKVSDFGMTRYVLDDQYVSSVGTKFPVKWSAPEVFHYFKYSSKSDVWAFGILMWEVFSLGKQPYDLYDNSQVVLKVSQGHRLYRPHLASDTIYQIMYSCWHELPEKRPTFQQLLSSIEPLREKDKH
How it was run: (§1)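 KINOMEScan competition binding panel run at 10,000 nM compound, with results expressed as percent of control binding. S(10) is the fraction of non-mutant kinases below 10% of control, out of 395 tested.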

[2] = target: Tyrosine-protein kinase BTK (Homo sapiens) (UniProt Q06187); test: Binding affinity to wild-type human full length BTK (M1 to S659 residues) expressed in mammalian expression system assessed as residual binding level at 10000 nM by Kinomescan method relative to control; how it was run: as §1
[3] = Toxicity in nude BALB/c mouse xenografted with human NCI-H1975 cells assessed as drug tolerability at 50 mg/kg, po QD for 15 days relative to control; format: organism-based; details: in vivo, 360 h
How it was run: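 H1975 cells were grown in RPMI1640 with 10% heat-inactivated FBS at 37 °C, 5% CO2, and passaged by trypsin-EDTA. 5x10^6 cells in 0.1 ml PBS were injected subcutaneously at the right flank of BALB/c nude mice. Oral QD dosing for 15 days began at a mean tumor size of 147 mm³, n = 5 per group.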

[4] = target: Tyrosine-protein kinase Blk (Homo sapiens) (UniProt P51451); test: Binding affinity to wild-type human partial length BLK (G211 to L503 residues) expressed in bacterial expression system assessed as residual binding level at 10000 nM by Kinomescan method relative to control; how it was run: as §1
[5] = target: STE20-like serine/threonine-protein kinase (Homo sapiens) (UniProt Q9H2G2); test: Binding affinity to wild-type human partial length SLK (S14 to A307 residues) expressed in bacterial expression system assessed as residual binding level at 10000 nM by Kinomescan method relative to control; how it was run: as §1
Sequence of STE20-like serine/threonine-protein kinase (Homo sapiens) (Q9H2G2 whole entry, looked up, the tested form may be a part): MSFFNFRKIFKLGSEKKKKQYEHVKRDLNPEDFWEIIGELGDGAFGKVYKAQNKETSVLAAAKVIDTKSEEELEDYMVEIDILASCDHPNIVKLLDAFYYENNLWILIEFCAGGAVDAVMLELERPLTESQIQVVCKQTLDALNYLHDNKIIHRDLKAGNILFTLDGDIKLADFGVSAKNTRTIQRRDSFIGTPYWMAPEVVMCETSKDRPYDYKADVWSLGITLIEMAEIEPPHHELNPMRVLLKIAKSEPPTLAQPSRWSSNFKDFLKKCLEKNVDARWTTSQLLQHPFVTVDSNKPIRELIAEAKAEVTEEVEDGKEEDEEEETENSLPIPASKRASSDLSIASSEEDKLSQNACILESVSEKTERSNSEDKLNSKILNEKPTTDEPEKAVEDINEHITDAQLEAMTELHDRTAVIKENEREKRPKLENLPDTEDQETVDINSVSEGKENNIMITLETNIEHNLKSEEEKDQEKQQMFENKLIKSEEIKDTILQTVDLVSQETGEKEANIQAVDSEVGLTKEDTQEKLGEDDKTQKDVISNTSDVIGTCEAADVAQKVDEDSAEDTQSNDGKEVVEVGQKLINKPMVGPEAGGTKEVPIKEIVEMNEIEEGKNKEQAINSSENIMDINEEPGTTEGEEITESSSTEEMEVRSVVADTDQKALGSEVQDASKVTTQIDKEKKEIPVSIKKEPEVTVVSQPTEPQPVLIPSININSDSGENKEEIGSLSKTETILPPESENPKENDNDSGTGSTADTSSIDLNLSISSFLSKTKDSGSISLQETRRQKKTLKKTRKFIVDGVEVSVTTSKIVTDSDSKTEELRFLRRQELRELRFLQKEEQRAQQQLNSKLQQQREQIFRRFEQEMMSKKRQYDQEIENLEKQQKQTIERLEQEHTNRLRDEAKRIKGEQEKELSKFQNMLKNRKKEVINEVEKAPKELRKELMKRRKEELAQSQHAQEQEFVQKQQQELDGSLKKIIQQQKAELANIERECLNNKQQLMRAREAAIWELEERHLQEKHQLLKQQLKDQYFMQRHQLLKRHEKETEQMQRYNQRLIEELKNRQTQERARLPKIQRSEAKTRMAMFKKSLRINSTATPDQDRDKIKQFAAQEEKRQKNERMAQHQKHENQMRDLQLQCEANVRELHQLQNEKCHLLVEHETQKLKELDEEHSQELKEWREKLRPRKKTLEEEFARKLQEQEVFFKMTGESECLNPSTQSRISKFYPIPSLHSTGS

Sequence of Tyrosine-protein kinase Blk (Homo sapiens) (P51451 2-505 limits assumed): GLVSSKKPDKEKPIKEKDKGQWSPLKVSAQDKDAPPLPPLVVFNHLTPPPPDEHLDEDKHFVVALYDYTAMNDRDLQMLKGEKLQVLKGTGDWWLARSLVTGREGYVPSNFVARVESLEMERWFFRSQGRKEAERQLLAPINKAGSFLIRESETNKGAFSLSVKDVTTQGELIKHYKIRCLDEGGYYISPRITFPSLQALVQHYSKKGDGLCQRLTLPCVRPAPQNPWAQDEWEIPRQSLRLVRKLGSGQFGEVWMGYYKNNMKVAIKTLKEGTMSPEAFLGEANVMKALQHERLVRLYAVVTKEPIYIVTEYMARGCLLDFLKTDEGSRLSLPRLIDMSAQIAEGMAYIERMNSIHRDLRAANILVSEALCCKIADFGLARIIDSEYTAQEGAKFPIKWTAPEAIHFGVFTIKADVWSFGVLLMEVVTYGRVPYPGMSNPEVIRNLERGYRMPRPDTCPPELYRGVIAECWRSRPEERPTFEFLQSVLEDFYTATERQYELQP
Sequence of Tyrosine-protein kinase BTK (Homo sapiens) (Q06187 whole entry, the tested form may be a part): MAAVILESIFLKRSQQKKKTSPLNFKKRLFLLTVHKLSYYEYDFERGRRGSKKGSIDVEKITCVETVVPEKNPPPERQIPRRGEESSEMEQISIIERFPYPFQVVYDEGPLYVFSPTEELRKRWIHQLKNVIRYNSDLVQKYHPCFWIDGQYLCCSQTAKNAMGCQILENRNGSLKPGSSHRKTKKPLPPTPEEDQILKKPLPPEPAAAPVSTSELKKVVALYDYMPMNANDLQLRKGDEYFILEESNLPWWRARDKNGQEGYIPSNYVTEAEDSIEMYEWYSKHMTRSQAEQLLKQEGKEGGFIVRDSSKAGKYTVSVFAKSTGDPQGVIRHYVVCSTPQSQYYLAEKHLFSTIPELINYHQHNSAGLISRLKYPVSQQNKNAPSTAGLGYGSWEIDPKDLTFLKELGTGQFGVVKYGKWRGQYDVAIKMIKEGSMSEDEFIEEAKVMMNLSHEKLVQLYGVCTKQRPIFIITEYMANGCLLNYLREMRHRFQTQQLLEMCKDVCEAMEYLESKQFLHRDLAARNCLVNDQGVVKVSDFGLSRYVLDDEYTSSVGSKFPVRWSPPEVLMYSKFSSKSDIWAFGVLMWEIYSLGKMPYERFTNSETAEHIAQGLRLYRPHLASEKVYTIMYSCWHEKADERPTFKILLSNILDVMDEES

Compound: CN(C)C/C=C/C(=O)Nc1cccc(-c2c(-c3ccccc3)oc3ncnc(N[C@H](CO)c4ccccc4)c23)c1
- Activity [1]: 4.8%
- Activity [2]: 3%
- Activity [3]: Non-Toxic
- Activity [4]: 0.25%
- Activity [5]: < 10%
